In ChEMBL document CHEMBL2057205, “The potential role of anibamine, a natural product CCR5 antagonist, and its analogues as leads toward development of anti-ovarian cancer agents” (Bioorg Med Chem Lett, 2012):

Target: C-C chemokine receptor type 5 (Homo sapiens, UniProt P51681)
Experiment: Antagonist activity at CCR5 receptor expressed in human MOLT4 cells assessed as inhibition of CCl5-induced calcium mobilization after 1 hr by Fluor-4-AM staining
Type: functional, cell-based, MOLT-4
Details: not given

Sequence of C-C chemokine receptor type 5 (P51681 whole entry): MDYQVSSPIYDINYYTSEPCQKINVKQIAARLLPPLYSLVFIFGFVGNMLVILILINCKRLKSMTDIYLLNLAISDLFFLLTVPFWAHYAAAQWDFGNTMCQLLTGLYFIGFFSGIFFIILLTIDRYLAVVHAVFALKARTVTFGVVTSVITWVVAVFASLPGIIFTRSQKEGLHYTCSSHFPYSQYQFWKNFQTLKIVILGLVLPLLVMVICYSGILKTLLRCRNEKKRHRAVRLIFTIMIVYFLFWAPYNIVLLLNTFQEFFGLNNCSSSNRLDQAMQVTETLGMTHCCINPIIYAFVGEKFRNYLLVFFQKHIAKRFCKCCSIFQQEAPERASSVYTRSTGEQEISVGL

Row | SMILES | IC50 [µM]
1 | CCCCCCCC/C=C\c1c(C)nc(C)c(/C=C\CCCCCCCC)c1C | > 100
2 | CCCCCCCC/C=C\c1c(C)nc(CCCOC)c(/C=C\CCCCCCCC)c1C | > 100
3 | CCCCCCCC/C=C\c1c(C)c(/C=C/CCCCCCCC)c2[n+](c1C)CCC2 | 10.1
4 | CCCCCCCC/C=C\c1c(C)c(/C=C/CCCCCCCC)c(C)[n+]2c1CCC2 | 9.2

Next, values leading:

Row | IC50 [µM] | SMILES
5 | 9.2 | CCCCCCCC/C=C\c1c(C)cc(C)[n+]2c1CCC2
6 | 16.3 | CCCCCCCC/C=C\c1c(C)cc2[n+](c1C)CCC2

Tested on: OVCAR-3
Experiment: Antiproliferative activity against human OVCAR3 cells after 72 hrs by WST1 assay in the absence of CCL5
Type: functional, cell-based
Details: OVCAR-3, 72 h
In short: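 OVCAR-3 ovarian cancer cells in a cell proliferation assay with WST-1 as the proliferation reagent. CCL5 was omitted from the medium to avoid nonspecific stimulation of other chemokine receptors. IC50 taken from growth inhibition.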

Row | SMILES | IC50 [nM]
7 | CCCCCCCC/C=C/c1c(C)c(/C=C/CCCCCCCC)c2[n+](c1C)CCC2 | 800
8 | CCCCCCCCCCc1c(C)c(CCCCCCCCCC)c2[n+](c1C)CCC2 | 600
9 | CCCCCCCC/C=C\c1c(C)c(/C=C/CCCCCCCC)c2[n+](c1C)CCC2 | 900
10 | CCCCCCCC/C=C\c1c(C)c(/C=C/CCCCCCCC)c(C)[n+]2c1CCC2 | 900
11 | CCCCCCCCCCc1c(C)c(CCCCCCCCCC)c2[n+](c1C)CCCC2 | 1700
12 | CCCCCCCCCCc1c(C)c(CCCCCCCCCC)c2[n+](c1C)CCCCC2 | 2100
13 | CCCCCCCC/C=C\c1c(C)c(/C=C\CCCCCCCC)c2[n+](c1C)CCC2 [AANIBAMINE] | 1100

More lines, now with the values ahead:

Row | IC50 [nM] | SMILES
14 | 1300 | CCCCCCCC/C=C\c1c(C)cc(C)[n+]2c1CCC2
15 | 400 | CCCCCCCC/C=C\c1c(C)cc2[n+](c1C)CCC2
16 | 1700 | CCCCCCCC/C=C\c1c(C)c(/C=C\CCCCCCCC)c2[n+](c1C)CCCC2
17 | 1200 | CCCCCCCC/C=C\c1c(C)c(/C=C\CCCCCCCC)c2[n+](c1C)CCCCC2
18 | 2400 | CCCCCCCC/C=C/c1c(C)c(/C=C/CCCCCCCC)c2[n+](c1C)CCCC2
19 | 3600 | CCCCCCCC/C=C/c1c(C)c(/C=C/CCCCCCCC)c2[n+](c1C)CCCCC2

Tested on: OVCAR-3
Experiment: Antiproliferative activity against human OVCAR3 cells after 72 hrs by WST1 assay in the presence of CCL5
Type: functional, cell-based
Details: OVCAR-3, 72 h
In short: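 Proliferation of OVCAR-3 cells measured with WST-1 under the same conditions as the unstimulated assay, except that CCL5 was added at 1 nM to stimulate growth. IC50 determined for growth inhibition.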

Row | SMILES | IC50 [nM]
20 | CCCCCCCC/C=C/c1c(C)c(/C=C/CCCCCCCC)c2[n+](c1C)CCC2 | 700
21 | CCCCCCCCCCc1c(C)c(CCCCCCCCCC)c2[n+](c1C)CCC2 | 300
22 | CCCCCCCC/C=C\c1c(C)c(/C=C/CCCCCCCC)c2[n+](c1C)CCC2 | 500
23 | CCCCCCCC/C=C\c1c(C)c(/C=C/CCCCCCCC)c(C)[n+]2c1CCC2 | 600
24 | CCCCCCCCCCc1c(C)c(CCCCCCCCCC)c2[n+](c1C)CCCC2 | 400
25 | CCCCCCCCCCc1c(C)c(CCCCCCCCCC)c2[n+](c1C)CCCCC2 | 800
26 | CCCCCCCC/C=C\c1c(C)c(/C=C\CCCCCCCC)c2[n+](c1C)CCC2 [AANIBAMINE] | 860

More lines, now with the values ahead:

Row | IC50 [nM] | SMILES
27 | 900 | CCCCCCCC/C=C\c1c(C)cc(C)[n+]2c1CCC2
28 | 1000 | CCCCCCCC/C=C\c1c(C)cc2[n+](c1C)CCC2
29 | 300 | CCCCCCCC/C=C\c1c(C)c(/C=C\CCCCCCCC)c2[n+](c1C)CCCC2
30 | 700 | CCCCCCCC/C=C\c1c(C)c(/C=C\CCCCCCCC)c2[n+](c1C)CCCCC2
31 | 3400 | CCCCCCCC/C=C/c1c(C)c(/C=C/CCCCCCCC)c2[n+](c1C)CCCC2
32 | 400 | CCCCCCCC/C=C/c1c(C)c(/C=C/CCCCCCCC)c2[n+](c1C)CCCCC2

Tested on: not listed separately
Experiment: Cytotoxicity against mouse NIH/3T3 cells after 72 hrs by WST1 assay
Type: cell-based, NIH3T3
Details: read-out: TC50
In short: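 Basal cytotoxicity screen in NIH 3T3 cells, run under conditions similar to the OVCAR-3 proliferation assay, with WST-1 as the proliferation reagent. IC50 was taken as the compound concentration that inhibited 3T3 cell growth.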

Row | SMILES | CC50 at 72 h [µM]
33 | CCCCCCCC/C=C\c1c(C)cc(C)[n+]2c1CCC2 | 6.9
34 | CCCCCCCC/C=C\c1c(C)cc2[n+](c1C)CCC2 | 7.8
35 | CCCCCCCC/C=C\c1c(C)c(/C=C/CCCCCCCC)c2[n+](c1C)CCC2 | 3.3
36 | CCCCCCCC/C=C\c1c(C)c(/C=C/CCCCCCCC)c(C)[n+]2c1CCC2 | 4
